# An excerpt weighted towards active compounds, which were near 2.9% of everything screened.
# S100A4 inh HTS = inhibitors of S100A4-myosin IIA peptide binding, primary screen, biochemical, fluorescence polarization, TAMRA-MyoIIA peptide | AID 652163, 2013 | hit rate 0.14% among 360,000 | inhibition, % at 10.7 µM | Protein S100-A4 (Homo sapiens), P26447;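 active means mean inhibition of at least 70% across replicates, with every replicate also reaching that level; inconclusive means mean inhibition reaches 70% but some replicates fall short; inactive means mean inhibition below 70%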
# Target sequence (P26447 whole entry, looked up): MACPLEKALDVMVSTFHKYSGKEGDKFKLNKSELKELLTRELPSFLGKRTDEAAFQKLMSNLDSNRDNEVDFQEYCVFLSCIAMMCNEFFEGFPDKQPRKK
#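 incubation = readout 5 min after mixing, signal stable up to 60 min | system = S100A4 monomer protein | buffer or medium = HEPES pH 7.2 with CaCl2, KCl, NaCl, DTT, Triton | benchmarks = neutral control DMSO, positive control TFP | also added = fluorescent myosin IIA peptide, 5 nM | compound dosing = one concentration per compound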
# ERAP1 HTS inh = human ERAP1 aminopeptidase inhibitors, primary screen, biochemical, single point, plate reader | Endoplasmic reticulum aminopeptidase 1 (Homo sapiens), Q9NZ08 | recombinant ERAP1, Leu-AMC fluorescence, 60 min | inhibition, % at 10.7 µM | hit rate 0.15% among 340,000;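 active means mean replicate inhibition of at least 30%, or all replicates individually reaching that 30% level; inactive means mean below 30% and not every replicate reaching it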;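 further: 0% = neutral control wells and 100% = L-leucinethiol positive control wells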
# SIRT5 inh = SIRT5 desuccinylase inhibitors, primary screen, biochemical, fluorescence imaging, single point, set 5 | AID 652115, 2013 | inhibition, % at 15 µM | Purified SirT5, succinyl-peptide AMC, trypsin-coupled fluorescence | NAD-dependent protein deacylase sirtuin-5, mitochondrial (Homo sapiens), Q9NXA8 | hit rate 1.1% among 330,000; in the data active means inhibition above about 15%; inconclusive means no clear call, values can overlap the other calls
# Target sequence (Q9NXA8 whole entry, looked up): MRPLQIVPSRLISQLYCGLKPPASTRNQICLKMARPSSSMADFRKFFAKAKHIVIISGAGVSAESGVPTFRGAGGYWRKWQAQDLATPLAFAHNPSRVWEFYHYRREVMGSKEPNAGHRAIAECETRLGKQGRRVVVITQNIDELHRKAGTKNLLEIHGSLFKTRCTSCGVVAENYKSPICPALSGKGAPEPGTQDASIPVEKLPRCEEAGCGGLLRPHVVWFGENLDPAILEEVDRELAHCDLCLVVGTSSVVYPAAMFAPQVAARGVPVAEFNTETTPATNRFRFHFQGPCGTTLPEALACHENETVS
# DENV2 CPE rescue = inhibitors of DENV2 cytopathic effect, primary screen, cell-based, plate reader, single concentration | CPE inhibition, % at 9.99 µM | AID 651640, 2012 | hit rate 1.7% among 350,000 | DENV2-infected cells, cytopathic effect rescue; in the data active means CPE inhibition above about 20%, passing the limit was not always enough; inconclusive means no clear call, values can overlap the other calls; tested in BHK-21 cells;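 further: 0% = median of neutral control wells and 100% = median of positive control wells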
# CAL PDZ FP-1 = CAL PDZ peptide-binding inhibitors, primary screen, biochemical, fluorescence polarization, Cer-tagged CAL PDZ, HTS; Golgi-associated PDZ and coiled-coil motif-containing protein (Homo sapiens), Q9HD26; purified CAL PDZ, TMR-peptide fluorescence polarization, 1 h; inhibition, % at 20 µM; hit rate 0.02% among 330,000;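 active means highest replicate inhibition of at least 40%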;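 further: plate controls were DMSO neutral control wells for no effect and unlabeled competitor peptide control wells for full effect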
#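 System: purified tagged CAL PDZ domain construct (CerCALP). Schedule: 1 h incubation at room temperature before polarization reading. Medium: 25 mM sodium phosphate pH 7.4, 150 mM NaCl, TCEP, IgG, Thesit. Read-out: percent inhibition from loss of millipolarization. Measured by: FP readout, S and P plane fluorescence. Probe or stimulus: fluorescent TMR peptide probe.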
# CAL PDZ FP-2 = untagged CAL PDZ binding inhibitors, primary screen, biochemical, fluorescence polarization, HTS. Golgi-associated PDZ and coiled-coil motif-containing protein (Homo sapiens), Q9HD26. purified CAL PDZ, TMR-peptide fluorescence polarization, 1 h. inhibition, % at 24.9 µM. hit rate 0.92% among 300,000;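 active means mean inhibition of at least 30% with at least half of replicates also reaching 30%; inconclusive means no clear call, values can overlap the other calls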;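 further: 0% = DMSO neutral control and 100% = excess unlabeled competitor peptide PRC23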
# * marks the source's active call; other numbers are inactive results; i = inactive; ? = inconclusive; nt = not tested or not shown; ! = not active in a repeat.
SMILES,S100A4 inh HTS,ERAP1 HTS inh,SIRT5 inh,DENV2 CPE rescue,CAL PDZ FP-1,CAL PDZ FP-2
CCCNC(=O)C1CC(=O)N(c2ccc(OCC)cc2)C1 (centres undefined),1,-3,0,4,-2,7
O=C(C1CCOCC1)N1CC[C@@H]2[C@H]1c1cc(-c3cccc(F)c3)ccc1N[C@@H]2CO,13,-2,-2,88*,nt,nt
CC(C)(C)c1cc(C(F)(F)F)n2ncc(-c3ccccc3)c2n1,3,0,1,-3,-3,-3
CCCC#Cc1ccc([C@H]2[C@@H](C#N)N(C(=O)C3CCCC3)[C@@H]2CO)cc1,-11,6,2,3,nt,nt
C[C@@H]1CCCCO[C@@H](CN(C)C(=O)Nc2ccc(F)cc2)[C@H](C)CN([C@H](C)CO)C(=O)c2cc(NC(=O)C3CCCCC3)ccc2O1,2,1,-2,32*,nt,nt
C[C@@H]1CN([C@H](C)CO)C(=O)c2cc(C#CCN(C)C)cnc2O[C@H]1CN(C)Cc1ccc2c(c1)OCO2,8,-2,1,1,nt,nt
COc1ccc(-c2cn(CC[C@@H]3CC[C@H](NC(=O)Cc4ccccn4)[C@@H](CO)O3)nn2)cc1,2,0,8,22*!,nt,nt
CC(C)NC(=O)N(C)C[C@H]1Oc2cc(C#CCN(C)C)ccc2S(=O)(=O)N([C@@H](C)CO)C[C@@H]1C,-9,3,1,-11,nt,nt
C[C@H](CO)N1C[C@H](C)[C@@H](CN(C)C(=O)Nc2ccc3c(c2)OCO3)Oc2c(NS(=O)(=O)c3ccc(F)cc3)cccc2C1=O,-31,1,-3,48*!,1,1
Cc1ccccc1N1CCN(C(=O)C2CCC(=O)N(C3CCCC3)C2)CC1 (centres undefined),14,1,-1,?,0,79*
CN(C)CC(=O)N[C@@H]1CC[C@@H](CCNC(=O)C2CC2)O[C@H]1CO,-17,2,-2,3,nt,nt
Cc1ccccc1S(=O)(=O)N1C[C@@H](O)COC[C@@H]2O[C@H](CC(=O)NCCc3ccccc3)CC[C@H]21,13,0,-4,-2,nt,nt
COC(=O)c1ccc2nc(-c3ccco3)c(Cc3ccsc3)n2c1,-4,0,-1,68*,nt,nt
CCN(CC)c1ccc(N2C(=O)c3ccccc3C2=O)cc1,2,2,-5,nt,nt,102*
O=C(Nc1ccc(F)cc1)N[C@H]1CC[C@@H](CCn2cc(-c3ccc(F)cc3)nn2)O[C@H]1CO,3,5,-1,-9,nt,nt
O=C(c1ccc2c(c1)OCO2)N1CC2(C1)[C@H](c1ccccc1)[C@H](CO)N2C(=O)C1CCC1,3,2,-2,6,nt,nt
C[C@@H]1CN([C@@H](C)CO)C(=O)Cc2cc(N(C)C)ccc2O[C@@H]1CN(C)Cc1ccc(C(F)(F)F)cc1,2,0,nt,27*,nt,nt
C[C@@H]1CCCCO[C@@H](CN(C)S(=O)(=O)c2ccc(Cl)cc2)[C@@H](C)CN([C@H](C)CO)C(=O)c2cc(NS(C)(=O)=O)ccc2O1,1,0,1,22*,nt,nt
Cc1ccc(-c2ccc([C@@H]3[C@H]4CN(S(=O)(=O)c5cccc(C)c5)CCCCN4[C@H]3CO)cc2)cc1,12,3,18*,-7,nt,nt
C[C@]12CCC(=O)C[C@@H]1CC[C@@H]1[C@@H]2CC[C@]2(C)[C@@H](C(=O)COC(=O)CCC(=O)O)CC[C@@H]12,-1,-1,-1,?,-1,167*!
CCN(C[C@H]1N[C@@](CC)(C(=O)OC)[C@H]2C(=O)N(Cc3ccccc3)C(=O)[C@@H]12)C(=O)COc1ccccc1,2,nt,nt,66*,0,0
C[C@@H]1CN([C@@H](C)CO)C(=O)c2cc(NC(=O)CCC(F)(F)F)ccc2O[C@@H]1CN(C)Cc1ccc(Cl)c(Cl)c1,1,2,12,5,nt,nt
C[C@H]1CN([C@@H](C)CO)C(=O)Cc2cc(NC(=O)Cc3ccccc3)ccc2O[C@@H]1CN(C)C,18,-1,-2,-1,nt,nt
CO[C@H]1CN(C)C(=O)c2ccc(NC(=O)C3CC3)cc2OC[C@@H](C)N(C(=O)c2ccccn2)C[C@H]1C,-2,0,0,8,nt,nt
COc1cccc(NC(=O)N2CC(=O)N3[C@H](C2)[C@@H](c2ccc(C#CC4CCCC4)cc2)[C@@H]3CO)c1,28,-2,16*,38*,nt,nt
SMILES,S100A4 inh HTS,ERAP1 HTS inh,SIRT5 inh,DENV2 CPE rescue,CAL PDZ FP-1,CAL PDZ FP-2
Cc1ccc(-c2ccc([C@@H]3[C@H](CO)N4CCCCN(C)C[C@@H]34)cc2)cc1,-4,0,1,-1,nt,nt
CCN(CC)C(=O)C1CCCN(Cc2ccc3ccccc3c2)C1 (centres undefined),0,-1,46*,0,-6,-2
CN(C)CC#Cc1ccc([C@H]2[C@@H](CO)N3CCCCN(C(=O)Nc4cc(F)ccc4F)C[C@H]23)cc1,-3,1,-10,-12,nt,nt
COCC(=O)N1CCC2(CC1)CN(Cc1ccccn1)[C@@H](CO)c1[nH]c3cc(OC)ccc3c12,nt,nt,nt,-10,nt,nt
COC(=O)C1=C(C(=O)OC)[C@@H]2Nc3ccccc3[C@@]23C[C@@H](C(=O)OC)N(C(=O)c2cccs2)C3=N1,-2,0,nt,68*,-1,-5
CC(O)Cc1cn([C@@H](CCCCN)C(=O)N2CCNCC2)nn1 (some centres undefined),-1,3,nt,25*,1,-1
COc1ccc2c3c(n(C)c2c1)[C@H](CO)N(C(=O)c1cnccn1)CC31CN(C(=O)c2ccncc2)C1,nt,nt,nt,-1,nt,nt
O=c1oc(CCO)cc2ccc(C#Cc3ccsc3)cc12,-3,0,17*,16,-3,0
O=C(c1ccco1)N1CCN(Cc2nc(Cc3ccccc3)no2)CC1,0,-4,-3,-2,-2,-2
Cc1ccccc1S(=O)(=O)N1CCCCN2[C@H](CO)[C@H](c3ccc(-c4ccccc4)cc3)[C@@H]2C1,5,4,14,?,nt,nt
S=C(NCCCN1CCOCC1)NCCCN1CCOCC1,-21,1,-14,1,0,4

# Compound activity as filed in PubChem BioAssay.
